What was measured:
[1] = biological target: T1, Prostaglandin G/H synthase 1 (Ovis aries, UniProt P05979); assay: Inhibition of ovine COX-1 assessed as peroxidase activity using arachidonic acid as substrate by colorimetric method
T1 sequence (P05979 whole entry): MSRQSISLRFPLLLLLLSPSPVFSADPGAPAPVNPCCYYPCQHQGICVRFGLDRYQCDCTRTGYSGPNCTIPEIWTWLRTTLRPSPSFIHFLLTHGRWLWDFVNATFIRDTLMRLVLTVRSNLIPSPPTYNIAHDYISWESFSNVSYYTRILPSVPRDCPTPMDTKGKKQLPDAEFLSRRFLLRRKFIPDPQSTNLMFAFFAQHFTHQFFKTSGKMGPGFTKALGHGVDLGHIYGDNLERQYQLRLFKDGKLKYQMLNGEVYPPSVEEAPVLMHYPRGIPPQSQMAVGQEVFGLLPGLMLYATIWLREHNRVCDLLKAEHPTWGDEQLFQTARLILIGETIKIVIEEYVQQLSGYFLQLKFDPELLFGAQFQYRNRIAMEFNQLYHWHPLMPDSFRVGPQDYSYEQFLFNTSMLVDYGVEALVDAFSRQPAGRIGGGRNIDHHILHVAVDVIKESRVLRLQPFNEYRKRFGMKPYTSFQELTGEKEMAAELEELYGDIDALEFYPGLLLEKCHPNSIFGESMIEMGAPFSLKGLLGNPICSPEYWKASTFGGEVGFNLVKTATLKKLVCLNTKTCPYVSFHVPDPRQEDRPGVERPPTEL
Method in brief: (§1)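 Colorimetric COX inhibitor screening kit measuring cyclooxygenase peroxidase activity on arachidonic acid substrate, read as oxidized TMPD at 590 nm. Compound stocks are made in DMSO. IC50 is the mean of at least three independent measurements. Percent inhibition is taken at the highest final inhibitor concentration, 50 µM.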

[2] = biological target: T2, Prostaglandin G/H synthase 1 (Ovis aries) (UniProt P05979); assay: Inhibition of ovine COX-1 assessed as peroxidase activity using arachidonic acid as substrate at 50 uM by colorimetric method; method in brief: as §1
T2 sequence (whole entry): T1 sequence (P05979 whole entry)

[3] = biological target: T3, Prostaglandin G/H synthase 2 (Homo sapiens, UniProt P35354); assay: Inhibition of human COX-2 assessed as peroxidase activity using arachidonic acid as substrate by colorimetric method; method in brief: as §1
T3 sequence (P35354 whole entry): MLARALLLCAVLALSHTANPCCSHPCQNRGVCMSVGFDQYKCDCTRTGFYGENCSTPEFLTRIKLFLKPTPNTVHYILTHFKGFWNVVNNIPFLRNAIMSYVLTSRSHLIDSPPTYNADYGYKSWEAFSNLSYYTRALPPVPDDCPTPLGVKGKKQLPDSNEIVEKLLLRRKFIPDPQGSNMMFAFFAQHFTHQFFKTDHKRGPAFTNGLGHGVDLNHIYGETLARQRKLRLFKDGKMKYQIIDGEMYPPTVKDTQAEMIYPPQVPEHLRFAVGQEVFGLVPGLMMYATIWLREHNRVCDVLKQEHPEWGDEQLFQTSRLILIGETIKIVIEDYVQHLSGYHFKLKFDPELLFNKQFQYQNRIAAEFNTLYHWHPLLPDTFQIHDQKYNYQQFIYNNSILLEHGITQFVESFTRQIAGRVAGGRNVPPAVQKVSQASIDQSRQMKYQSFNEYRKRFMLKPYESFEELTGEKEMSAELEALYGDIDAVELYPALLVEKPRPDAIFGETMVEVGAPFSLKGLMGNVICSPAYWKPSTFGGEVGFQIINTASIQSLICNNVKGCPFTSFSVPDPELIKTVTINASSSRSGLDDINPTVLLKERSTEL

[4] = Selectivity index, ratio of IC50 for human COX-2 to IC50 for ovine COX-1
Method in brief: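 Selectivity index is calculated as COX-2 IC50 divided by COX-1 IC50, each taken from the colorimetric TMPD peroxidase assay with arachidonic acid substrate.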

[5] = biological target: T4, Prostaglandin G/H synthase 2 (Homo sapiens) (UniProt P35354); assay: Inhibition of human COX-2 assessed as peroxidase activity using arachidonic acid as substrate at 50 uM by colorimetric method; method in brief: as §1
T4 sequence (whole entry): T3 sequence (P35354 whole entry)

Plasma [6] = assay: Antiplatelet activity in human platelet-rich plasma assessed as inhibition of arachidonic acid-induced platelet aggregation by turbidimetric method; assay type: functional
Method in brief: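 Platelet-rich and platelet-poor plasma prepared from human whole blood (n=3) by differential centrifugation. Compounds pre-incubated in PRP for 2 min, then aggregation is induced with 500 µM arachidonic acid and followed turbidimetrically in an aggregometer. IC50 is determined from several concentrations, in triplicate. Acetylsalicylic acid is the positive control; 1% DMSO vehicle is the negative control.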

Plasma [7] = assay: Anticoagulant activity in human plasma assessed as activated partial thromboplastin time at 100 uM; assay type: functional
Method in brief: (§2)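 Human platelet-poor plasma from whole blood (n=3) by differential centrifugation, run on a coagulation analyzer. Compounds at 100 µM incubated with plasma 15 min at room temperature, then 2 min at 37 °C. For aPTT, cephalin is added for 2 min and clotting is started with 0.025 M CaCl2. For PT, PBS is added for 3 min and clotting is started with calcium thromboplastin. Clotting time is read in seconds at 37 °C. Negative control is 1% DMSO; positive control is 100 µM rivaroxaban.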

Plasma [8] = assay: Anticoagulant activity in human plasma assessed as prothrombin time at 100 uM; assay type: functional; method in brief: as §2
[9] = Hemolytic activity against human erythrocytes assessed as hemolysis incubated for 3 hrs by spectrophotometric analysis relative to control; assay type: ADME, cell-based, Erythrocyte; conditions: read-out: Activity
Method in brief: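 Citrated human blood (n=3) centrifuged at 2500 rpm for 15 min. The erythrocyte pellet is washed three times and resuspended in PBS pH 7.4. Compounds are incubated with the erythrocytes for 3 h at 37 °C. After centrifugation, released hemoglobin is read at 540 nm. Controls are 1% DMSO (negative) and 1% Triton X-100 (positive). Below 10% counts as non-hemolytic.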

Vero [10] = assay: Cytotoxicity against African green monkey Vero cells at 10 uM measured after 48 hrs by MTT assay relative to control; assay type: cell-based; conditions: chlorocebus sabaeus
Method in brief: (§3)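 Vero cells grown at 37 °C in 5% CO2 in medium with 10% inactivated FBS. Cells seeded at 3.2×10^4 per well and grown 24 h, then exposed to compounds for 48 h (n = 4). Control is DMEM with 10% FBS and 1% DMSO. MTT (2.5 mg/mL solution) is added for 3 h, formazan is dissolved in DMSO and absorbance is read at 570 nm. Viability is given as % of untreated cells, mean ± SD.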

Vero [11] = assay: Cytotoxicity against African green monkey Vero cells at 100 uM measured after 48 hrs by MTT assay relative to control; assay type: cell-based; conditions: chlorocebus sabaeus; method in brief: as §3
[12] = Genotoxicity in Salmonella typhimurium TA97 at 10 to 500 uM by AMES test; assay type: toxicity; conditions: salmonella enterica subsp. enterica serovar typhimurium, dose 10-500 µM
Method in brief: (§4)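 Ames reverse mutation to histidine prototrophy using S. typhimurium TA97, TA98, TA100 and TA102. Compounds are dissolved in DMSO and tested at 10, 100 and 500 µM.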

[13] = Genotoxicity in Salmonella typhimurium TA98 at 10 to 500 uM by AMES test; assay type: toxicity; conditions: salmonella enterica subsp. enterica serovar typhimurium, dose 10-500 µM; method in brief: as §4
[14] = Genotoxicity in Salmonella typhimurium TA100 at 10 to 500 uM by AMES test; assay type: toxicity; conditions: salmonella enterica subsp. enterica serovar typhimurium, dose 10-500 µM; method in brief: as §4
[15] = Genotoxicity in Salmonella typhimurium TA102 at 10 to 500 uM by AMES test; assay type: toxicity; conditions: salmonella enterica subsp. enterica serovar typhimurium, dose 10-500 µM; method in brief: as §4
[16] = Mutagenicity in Escherichia coli PQ35 at 10 to 500 uM by SOS-chromotest; assay type: toxicity; conditions: dose 10-500 µM
Method in brief: (§5)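 SOS chromotest spot assay with E. coli PQ35 and PQ37. An overnight culture is diluted in LB and grown at 37 °C to 2×10^8 bacteria/mL. Then 0.1 mL is mixed in top agar and poured on M63 plates. 10 µL of compound in DMSO (10, 100 or 500 µM) is spotted centrally and plates are incubated overnight at 37 °C. A blue ring around the inhibition zone indicates genotoxicity. Run in triplicate with 4-NQO as positive control.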

[17] = Mutagenicity in Escherichia coli PQ37 at 10 to 500 uM by SOS-chromotest; assay type: toxicity; conditions: dose 10-500 µM; method in brief: as §5

| IC50 [1] [nM] | inhibition [2] [%] | IC50 [3] [nM] | Ratio IC50 [4] | inhibition [5] [%] | IC50 (Plasma [6]) [nM] | SMILES | APTT (Plasma [7]) [s] | PT (Plasma [8]) [s] | hemolysis at 3 h [9] [%] | Activity (Vero [10]) [%] | Activity (Vero [11]) [%] | Activity [12] | Activity [13] | Activity [14] | Activity [15] | Activity [16] | Activity [17] |
| --- | --- | --- | --- | --- | --- | --- | --- | --- | --- | --- | --- | --- | --- | --- | --- | --- | --- |
| 950 | 100 | 3500 | 3.7 | 51 |  | COc1ccc(-c2noc(CC(=O)NCCCCN)c2-c2ccc(OC)cc2)cc1 |  |  |  |  |  |  |  |  |  |  |  |
|  |  |  |  |  | 450 | COc1ccc(-c2noc(CC(=O)O)c2-c2ccc(OC)cc2)cc1 [MOFEZOLAC] | 50.8 | 14.2 | 0 | 97 | 91 | Non-Toxic | Non-Toxic | Non-Toxic | Non-Toxic | Non-Toxic | Non-Toxic |
| 24000 | 74 | 500 | 0.02 | 79 |  | COc1ccc(-c2noc(CC(=O)Nc3ccc(N)cc3)c2-c2ccc(OC)cc2)cc1 |  |  |  |  |  |  |  |  |  |  |  |
| 13 | 75 | 120 | 9 | 45 |  | COc1ccc(-c2noc(CC(=O)NCCNC(=O)Cc3onc(-c4ccc(OC)cc4)c3-c3ccc(OC)cc3)c2-c2ccc(OC)cc2)cc1 |  |  |  |  |  |  |  |  |  |  |  |
| 75 | 85 | 300 | 4 | 71 |  | COc1ccc(-c2noc(CC(=O)Nc3ccc(-c4ccc(N)cc4)cc3)c2-c2ccc(OC)cc2)cc1 |  |  |  |  |  |  |  |  |  |  |  |
| 150 | 85 | > 50000 | > 333 |  | 910 | COc1ccc(-c2noc(CC(=O)Nc3ccc(NC(=O)Cc4onc(-c5ccc(OC)cc5)c4-c4ccc(OC)cc4)cc3)c2-c2ccc(OC)cc2)cc1 | 47.5 | 15.5 | 0 | 98 | 97 | Non-Toxic | Non-Toxic | Non-Toxic | Non-Toxic | Non-Toxic | Non-Toxic |
| 50 | 66 | > 50000 |  |  | 610 | CCCCC/C=C\C/C=C\C/C=C\C/C=C\CCCC(=O)Nc1ccc(NC(=O)Cc2onc(-c3ccc(OC)cc3)c2-c2ccc(OC)cc2)cc1 | 55.6 | 15.3 | 0 | 93 | 79 |  |  |  |  |  |  |

Second part, the compound before the results:

| SMILES | IC50 [1] [nM] | inhibition [2] [%] | IC50 [3] [nM] | Ratio IC50 [4] | inhibition [5] [%] | IC50 (Plasma [6]) [nM] | APTT (Plasma [7]) [s] | PT (Plasma [8]) [s] | hemolysis at 3 h [9] [%] | Activity (Vero [10]) [%] | Activity (Vero [11]) [%] | Activity [12] | Activity [13] | Activity [14] | Activity [15] | Activity [16] | Activity [17] |
| --- | --- | --- | --- | --- | --- | --- | --- | --- | --- | --- | --- | --- | --- | --- | --- | --- | --- |
| COc1ccc(-c2noc(CC(=O)NCCCCNC(=O)Cc3onc(-c4ccc(OC)cc4)c3-c3ccc(OC)cc3)c2-c2ccc(OC)cc2)cc1 | 5500 | 74 | > 50000 | > 9 |  |  |  |  |  |  |  |  |  |  |  |  |  |
| CCCCC/C=C\C/C=C\C/C=C\C/C=C\CCCC(=O)Nc1ccc(-c2ccc(NC(=O)Cc3onc(-c4ccc(OC)cc4)c3-c3ccc(OC)cc3)cc2)cc1 | 17000 | 50 | 90 | 0.005 | 60 | 760 | 48 | 14.6 | 0.14 | 94 | 84 | Non-Toxic | Non-Toxic | Non-Toxic | Non-Toxic | Non-Toxic | Non-Toxic |
| COc1ccc(-c2noc(CC(=O)NCCCCCCNC(=O)Cc3onc(-c4ccc(OC)cc4)c3-c3ccc(OC)cc3)c2-c2ccc(OC)cc2)cc1 | 9000 | 50 | > 50000 | > 5.5 |  |  |  |  |  |  |  |  |  |  |  |  |  |
| CC(=O)Oc1ccccc1C(=O)O [ASPIRIN] |  |  |  |  |  | 1110 | 50.3 | 14.6 | 0 | 100 | 95 | Non-Toxic | Non-Toxic | Non-Toxic | Non-Toxic | Non-Toxic | Non-Toxic |
| CCCCC/C=C\C/C=C\C/C=C\C/C=C\CCCC(=O)NCCCCNC(=O)Cc1onc(-c2ccc(OC)cc2)c1-c1ccc(OC)cc1 |  | 57 | 800 | 0.05 | 61 |  |  |  |  |  |  |  |  |  |  |  |  |
| COc1ccc(-c2noc(CC(=O)Nc3ccc(-c4ccc(NC(=O)Cc5onc(-c6ccc(OC)cc6)c5-c5ccc(OC)cc5)cc4)cc3)c2-c2ccc(OC)cc2)cc1 | 80 | 73 | > 50000 | > 625 |  | 440 | 46.5 | 15.1 | 0 | 100 | 92 | Non-Toxic | Non-Toxic | Non-Toxic | Non-Toxic | Non-Toxic | Non-Toxic |
| COc1ccc(-c2noc(CC(=O)NCc3ccc(CNC(=O)Cc4onc(-c5ccc(OC)cc5)c4-c4ccc(OC)cc4)cc3)c2-c2ccc(OC)cc2)cc1 | > 50000 |  | > 50000 |  |  |  |  |  |  |  |  |  |  |  |  |  |  |
| COc1ccc(-c2noc(CC(=O)NCCCCCCCCCCCCNC(=O)Cc3onc(-c4ccc(OC)cc4)c3-c3ccc(OC)cc3)c2-c2ccc(OC)cc2)cc1 | 7100 | 40 | > 50000 | > 7 |  |  |  |  |  |  |  |  |  |  |  |  |  |
